From ChEMBL document CHEMBL3414437, “Synthesis of CDDO-amino acid-nitric oxide donor trihybrids as potential antitumor agents against both drug-sensitive and drug-resistant colon cancer” (J Med Chem, 2015)
Activity calls are given as the source filed them. No cut-off for these calls is given here.

Tests used:
HCT-8 [1] = experiment: Inhibition of HIF-1alpha protein expression in human HCT8 cells at 1 uM incubated for 24 hrs by Western blotting method; format: functional, cell-based
How it was run: (§1)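 Cells (1 x 10^6) grown 24 h in 6 cm dishes, then exposed in duplicate for 24 h to 0.25, 0.5 or 1 µM compound, with or without PTIO. Lysates (20 µg/lane) were run on 7.5% SDS-PAGE, blotted to PVDF and blocked in 5% milk. HRP secondaries with ECL detection; bands quantified by densitometry against β-actin or GAPDH. Three separate experiments, mean ± SD.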

HCT-8 [2] = experiment: Inhibition of ERK protein phosphorylation in human HCT8 cells at 1 uM incubated for 24 hrs by Western blotting method; format: cell-based; how it was run: as §1
HCT-8 [3] = experiment: Induction of nitric oxide release in 5-FU resistant human HCT8 cells at 100 uM incubated for 150 mins by Griess assay; format: functional, cell-based
How it was run: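 Cells (1 × 10^6/well) treated in triplicate with compound at 100 µM for 150 min. Lysates mixed with Griess reagent for 10 min at 37 °C and read at 540 nm. Nitrite quantified from a sodium nitrite standard curve; 0.4% DMSO-treated cells served as background. Mean ± SD of three experiments.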

[4] = target: T1, Broad substrate specificity ATP-binding cassette transporter ABCG2 (Homo sapiens, UniProt Q9UNQ0); experiment: Induction of nitrosylation of BCRP protein in FU-resistant human HCT8 cells at 0.25 to 1 uM incubated for 24 hrs by Western blotting method; format: cell-based; conditions: hct-8, 24 h
T1 sequence (Q9UNQ0 whole entry): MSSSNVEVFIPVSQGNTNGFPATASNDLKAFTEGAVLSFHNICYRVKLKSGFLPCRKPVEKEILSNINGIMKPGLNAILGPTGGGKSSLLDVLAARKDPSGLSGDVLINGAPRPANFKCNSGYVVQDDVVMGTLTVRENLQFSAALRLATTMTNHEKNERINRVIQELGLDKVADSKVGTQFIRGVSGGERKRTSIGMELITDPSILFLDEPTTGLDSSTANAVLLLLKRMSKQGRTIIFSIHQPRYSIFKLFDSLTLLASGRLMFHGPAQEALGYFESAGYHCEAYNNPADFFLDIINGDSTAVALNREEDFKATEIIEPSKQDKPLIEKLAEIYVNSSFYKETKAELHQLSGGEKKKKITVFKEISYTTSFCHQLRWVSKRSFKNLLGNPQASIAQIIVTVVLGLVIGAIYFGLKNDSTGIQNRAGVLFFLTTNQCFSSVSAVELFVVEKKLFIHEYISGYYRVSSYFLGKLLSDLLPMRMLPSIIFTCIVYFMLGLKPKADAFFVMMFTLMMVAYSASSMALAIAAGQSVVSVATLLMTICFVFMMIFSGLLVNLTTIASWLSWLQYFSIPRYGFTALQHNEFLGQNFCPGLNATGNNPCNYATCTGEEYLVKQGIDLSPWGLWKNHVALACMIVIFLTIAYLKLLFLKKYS
How it was run: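 HCT-8/5-FU cells (1 × 10^6) treated in duplicate for 24 h with 0.25, 0.5 or 1 µM test compound or 1 µM reference, with or without PTIO. Lysates immunoprecipitated overnight at 4 °C with anti-nitrotyrosine antibody on protein G beads. Eluates blotted with specific anti-Pgp, anti-MRP1 or anti-BCRP antibodies and quantified by densitometry. Mean ± SD of three experiments.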

Mus musculus [5] = experiment: Toxicity in ICR mouse assessed as body weight changes at 0.60 x 10^3 to 2.38 x 10^3 umol/kg administered as single dose via oral gavage measured up to 14 days post treatment; format: organism-based; conditions: in vivo, 336 h
How it was run: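 Adult ICR mice of either sex were randomised and given a single oral gavage dose of 500, 1000, 1500 or 2000 mg/kg in cremophor-EL/DMSO/PBS (1:1:8). Survival, behaviour, water and food intake, body weight and activity were monitored for up to 14 days. Body weights were taken on days 0, 7 and 14.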

Mus musculus [6] = experiment: Toxicity in nude BALB/c mouse xenografted with FU-resistant human HCT8 cells assessed as abnormal weight changes in liver at 17.8 to 35.7 umol/kg administered as via oral gavage daily for 21 days; format: organism-based, HCT-8; conditions: in vivo, 504 h
How it was run: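 Male BALB/c nude mice aged 6-8 weeks, implanted s.c. in the right flank with HCT-8/5-FU cells (2 × 10^6). Once tumors reached 180-200 mm3 (days 9-11), randomized to daily gavage for 21 days in cremophor-EL/DMSO/PBS (1:1:8), 0.2 mL. At the end, liver, kidney, lung and heart checked for size, colour and weight. n = 8 per group.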

COC(=O)[C@]12CCC(C)(C)C[C@H]1[C@H]1C(=O)C=C3[C@@]4(C)C=C(C#N)C(=O)C(C)(C)[C@@H]4CC[C@@]3(C)[C@]1(C)CC2 [BARDOXOLONE METHYL]
inhibition (HCT-8 [1]): Active
inhibition (HCT-8 [2]): Active

CC1(C)CC[C@]2(C(=O)NCC(=O)OCC#CCOc3no[n+]([O-])c3S(=O)(=O)c3ccccc3)CC[C@]3(C)[C@H](C(=O)C=C4[C@@]5(C)C=C(C#N)C(=O)C(C)(C)[C@@H]5CC[C@]43C)[C@@H]2C1
Activity (HCT-8 [3]): Active
Activity [4]: Dose-dependent effect
Activity (Mus musculus [5]): Non-toxic
Activity (Mus musculus [6]): Non-toxic
